*1 amine or outer side, *2 acyl side, *3 side chain or, on linkers, in order; H or OH if unused. Where a SMILES comes first, the peptide text is derived from it. Bridges are numbered along the chain shown (N, C = ends). [ ]: non-standard residue; d: D form. Phe(3,4,5-F3) = N[C@@H](Cc1cc(F)c(F)c(F)c1)C(=O)O; Pro(3R-Ph) = O=C(O)[C@H]1NCC[C@@H]1c1ccccc1; Ala(4-thiazolyl) = N[C@@H](Cc1cscn1)C(=O)O; Bip = N[C@@H](Cc1ccc(-c2ccccc2)cc1)C(=O)O; X5 = C[C@H]1CCN([*:1])[C@@H]1C(=O)[*:2]; Abu(4-CN) = N#CCC[C@H](N)C(=O)O; Aad = N[C@@H](CCCC(=O)O)C(=O)O; Ahp(2) = CCCCC[C@H](N)C(=O)O; Cba = N[C@@H](CC1CCC1)C(=O)O
Molecular target: GTPase KRas (Homo sapiens, UniProt P01116, G12D)
Sequence (P01116 whole entry G12D): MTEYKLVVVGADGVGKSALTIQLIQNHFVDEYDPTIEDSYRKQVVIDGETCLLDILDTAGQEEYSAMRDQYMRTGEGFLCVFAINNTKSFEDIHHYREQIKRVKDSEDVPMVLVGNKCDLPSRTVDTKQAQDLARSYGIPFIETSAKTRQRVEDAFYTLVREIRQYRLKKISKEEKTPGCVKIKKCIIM
Assay: Inhibition of recombinant biotinylated KRAS G12D mutant (unknown origin) assessed as inhibition of SOS-catalyzed nucleotide exchange preincubated for 60 mins followed by addition of human SOS protein and unlabeled GTP and measured after 60 mins by TR-FRET analysis
In short: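 Biotinylated KRAS G12D was treated in EDTA buffer (1 h, RT), then loaded at 90 nM with 900 nM Bodipy-GDP and 15 nM Tb-streptavidin in Mg2+ buffer, HEPES pH 7.5 (6 h, RT). It was used at 1.5 nM assay solution with a 10-point, 3-fold DMSO compound series for 60 min at RT. A solution of 120 nM human SOS plus GTP was added for 60 min. The read-out was TR-FRET at 520/495 nm, normalized to DMSO and saturating-inhibitor controls, with a 4-parameter fit.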

Row | IC50 [nM] | SMILES
1 | > 11100 | CC[C@H](C)[C@@H]1NC(=O)[C@H](Cc2ccc(O)cc2)NC(=O)[C@H](CC(C)C)NC(=O)[C@@H]2CCCN2C(=O)[C@@H](NC(=O)[C@H](CCCNC(=N)N)NC(=O)[C@H](CCCNC(=N)N)NC(C)=O)CSSC[C@@H](C(=O)N[C@@H](CCCNC(=N)N)C(=O)N[C@@H](CCCNC(=N)N)C(N)=O)NC(=O)[C@H](C(C)C)NC(=O)[C@@H]2CCCN2C(=O)[C@H](CC(=O)O)NC(=O)[C@H](Cc2cc(F)c(F)c(F)c2)NC(=O)[C@H](Cc2cscn2)NC1=O (Ac-RRCPLYI[Ala(4-thiazolyl)][Phe(3,4,5-F3)]DPVCRR-NH2; disulfide 3-13)
2 | 5 | CCCCC[C@@H]1NC(=O)[C@@H]2CCCN2C(=O)[C@H](CC(=O)O)NC(=O)[C@H](Cc2ccc(O)cc2)NC(=O)[C@H](CO)NC(=O)[C@H]([C@@H](C)CC)NC(=O)[C@H](Cc2ccc(-c3ccccc3)cc2)NC(=O)[C@H](CC(C)C)NC(=O)[C@@H]2CCCN2C(=O)[C@@H](NC(=O)[C@H](CCCNC(=N)N)NC(=O)[C@H](CCCNC(=N)N)NC(C)=O)CSSC[C@@H](C(=O)N[C@@H](CCCNC(=N)N)C(=O)N[C@@H](CCCNC(=N)N)C(N)=O)NC1=O (Ac-RRCPL[Bip]ISYDP[Ahp(2)]CRR-NH2; disulfide 3-13)
3 | 43 | CC[C@H](C)[C@@H]1NC(=O)[C@H](Cc2ccc(-c3ccccc3)cc2)NC(=O)[C@H](CC(C)C)NC(=O)[C@@H]2CCCN2C(=O)[C@@H](NC(=O)[C@H](CCCNC(=N)N)NC(=O)[C@H](CCCNC(=N)N)NC(C)=O)CSSC[C@@H](C(=O)N[C@@H](CCCNC(=N)N)C(=O)N[C@@H](CCCNC(=N)N)C(N)=O)NC(=O)[C@H](CCCC(=O)O)NC(=O)[C@@H]2[C@@H](C)CCN2C(=O)[C@H](CC(=O)O)NC(=O)[C@H](Cc2ccc(O)cc2)NC(=O)[C@H](CO)NC1=O (Ac-RRCPL[Bip]ISYD[X5][Aad]CRR-NH2; disulfide 3-13)

More lines, now with the values behind:

Row | SMILES | IC50 [nM]
4 | CC[C@H](C)[C@@H]1NC(=O)[C@H](Cc2ccc(-c3ccccc3)cc2)NC(=O)[C@H](CC(C)C)NC(=O)[C@@H]2CCCN2C(=O)[C@@H](NC(=O)[C@H](CCCNC(=N)N)NC(=O)[C@H](CCCNC(=N)N)NC(C)=O)CSSC[C@@H](C(=O)N[C@@H](CCCNC(=N)N)C(=O)N[C@@H](CCCNC(=N)N)C(N)=O)NC(=O)[C@H](CCC#N)NC(=O)[C@@H]2CCCN2C(=O)[C@H](CC(=O)O)NC(=O)[C@H](Cc2ccc(O)cc2)NC(=O)[C@H](CO)NC1=O (Ac-RRCPL[Bip]ISYDP[Abu(4-CN)]CRR-NH2; disulfide 3-13) | 24
5 | CC[C@H](C)[C@@H]1NC(=O)[C@H](Cc2ccc(-c3ccccc3)cc2)NC(=O)[C@H](CC(C)C)NC(=O)[C@@H]2[C@@H](c3ccccc3)CCN2C(=O)[C@@H](NC(=O)[C@H](CCCNC(=N)N)NC(=O)[C@H](CCCNC(=N)N)NC(C)=O)CSSC[C@@H](C(=O)N[C@@H](CCCNC(=N)N)C(=O)N[C@@H](CCCNC(=N)N)C(N)=O)NC(=O)[C@H](C(C)C)NC(=O)[C@@H]2CCCN2C(=O)[C@H](CC(=O)O)NC(=O)[C@H](Cc2ccc(O)cc2)NC(=O)[C@H](CO)NC1=O (Ac-RRC[Pro(3R-Ph)]L[Bip]ISYDPVCRR-NH2; disulfide 3-13) | 1
6 | CC[C@H](C)[C@@H]1NC(=O)[C@H](Cc2ccc(-c3ccccc3)cc2)NC(=O)[C@H](CC2CCC2)NC(=O)[C@@H]2[C@@H](c3ccccc3)CCN2C(=O)[C@@H](NC(=O)[C@H](CCCNC(=N)N)NC(=O)[C@H](CCCNC(=N)N)NC(C)=O)CSSC[C@@H](C(=O)N[C@@H](CCCNC(=N)N)C(=O)N[C@@H](CCCNC(=N)N)C(N)=O)NC(=O)[C@H](C(C)C)NC(=O)[C@@H]2CCCN2C(=O)[C@H](CC(=O)O)NC(=O)[C@H](Cc2ccc(O)cc2)NC(=O)[C@H](CO)NC1=O (Ac-RRC[Pro(3R-Ph)][Cba][Bip]ISYDPVCRR-NH2; disulfide 3-13) | 7

Reference: ChEMBL document CHEMBL5131563, “Accelerated Identification of Cell Active KRAS Inhibitory Macrocyclic Peptides using Mixture Libraries and Automated Ligand Identification System (ALIS) Technology” (J Med Chem, 2022)
